# Calls of active or inactive are those of the source. The calls are words filed in the database; no cut-off is given here. Bridge positions count the residues as written; N and C are the ends. Peptide text beside a SMILES is read from it. I, II: the chains in the order shown.
# Key:
# Enterococcus faecium = test: Antimicrobial activity against vancomycin-resistant Enterococcus faecium CCARM 5029 after 18 hrs by broth microdilution assay in presence of 150 mM NaCl; type: functional; conditions: CCARM 5029, 18 h
# Method in brief: (§1)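 Same broth microdilution, but the medium was Mueller-Hinton broth supplemented with 150 mM NaCl. Inoculum 2 x 10^5 CFU/ml final. Peptide twofold series in 0.01% acetic acid (stocks 640 to 10 µg/ml). After 18 h at 37°C, MIC read as the lowest concentration with no visible growth.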
# Staphylococcus aureus [1] = test: Antimicrobial activity against methicillin-resistant Staphylococcus aureus CCARM 3695 treated with supernatant containing 2 mg drug incubated for 10 mins with PBS containing 50 % normal human serum centrifuged for 3 hrs by radial diffusion assay; type: functional, organism-based
# Method in brief: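 2 mg peptide incubated 10 min at 37°C in 2 ml PBS, either serum-free or with 50% heat-treated normal human serum. Spun 3 h at 295,000 x g, 4°C. Then 5 µl of supernatant tested by radial diffusion against mid-log MRSA (4 x 10^6 CFU/ml underlay, 3 h at 37°C, overlay, overnight); clear zones measured.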
# [2] = Stability in human serum assessed as drug remaining at 1 mg/ml after 8 hrs; type: ADME, cell-free; conditions: read-out: Stability
# Method in brief: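 At 0, 2, 4 and 8 h, 200-µl aliquots were quenched with 20 µl of 1% TFA, held 10 min at 4°C, and centrifuged. Remaining peptide was quantified by HPLC peak area relative to the unincubated sample. Triplicate runs.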
# [3] = Stability in human serum assessed as half life at 1 mg/ml; type: ADME, cell-free
# Listeria monocytogenes [4] = test: Antimicrobial activity against Listeria monocytogenes ATCC 19111 infected in BALB/c mouse assessed as survival of mouse at 4 mg/kg, iv administered 2 hrs after bacterial challenge measured after 15 days; type: functional
# Method in brief: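 L. monocytogenes grown 18 h at 37°C in brain heart infusion broth and frozen at –80°C; viability checked by plating. Mice infected via tail vein with 2 x 10^5 bacteria each. A single 4 mg/kg i.v. dose in 100 µl PBS was given immediately or 2 h after infection; PBS vehicle controls. Ten mice per group; survivors counted daily for 15 days.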
# Listeria monocytogenes [5] = test: Antimicrobial activity against Listeria monocytogenes ATCC 19111 infected in BALB/c mouse assessed as reduction in number of recovered CFU in spleen at 100 ug, iv measured after 3 days; type: functional, organism-based
# Method in brief: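 Mice were infected i.v. with L. monocytogenes and immediately given 100 µg peptide in 100 µl PBS i.v.; PBS alone served as control. On days 1 and 3, liver and spleen were homogenized in PBS/0.1% BSA, serially diluted, and plated on TSA with 5% sheep blood. Colonies were counted after 18 h at 37°C. Three independent experiments; mean ± SD.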
# Liver = test: Drug penetration in BALB/c mouse liver infected with CFSE-labeled Listeria monocytogenes ATCC 19111 at 200 ug, iv by laser scanning confocal microscopy; type: ADME, organism-based; conditions: in vivo
# Method in brief: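 Listeria was labeled with 5 µM CFSE for 20 min at 37°C in darkness and washed. Mice received 4 x 10^8 cells by tail vein, then immediately 200 µg peptide in 100 µl PBS i.v., or PBS only. Livers were taken 10 min later. Frozen 6-µm sections were stained with cross-reacting rabbit anti-18Hc antiserum (1:200) and Cy3 goat anti-rabbit IgG, then imaged by laser scanning confocal microscopy.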
# Listeria monocytogenes [6] = test: Antimicrobial activity against Listeria monocytogenes ATCC 19111 infected in BALB/c mouse at 4 mg/kg, iv in presence of increasing concentration of LTA; type: functional, organism-based; design: dose 4 mg/kg
# Listeria monocytogenes [7] = test: Antimicrobial activity against Listeria monocytogenes ATCC 19111 infected in BALB/c mouse at 4 mg/kg, iv in presence of increasing concentration of PGN; type: functional, organism-based; design: dose 4 mg/kg
# Listeria monocytogenes [8] = test: Antimicrobial activity against Listeria monocytogenes ATCC 19111 infected in BALB/c mouse at 4 mg/kg, iv in presence of increasing concentration of mannan; type: functional, organism-based; design: dose 4 mg/kg
# Listeria monocytogenes [9] = test: Antibacterial activity against Listeria monocytogenes ATCC 19111 in assay tube containing mixture of erythrocyte/Listeria monocytogenes cells assessed as logarithmic reduction in CFU after 30 mins; type: functional
# Method in brief: (§2)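 Washed mid-log L. monocytogenes (final 1 x 10^5 CFU/ml) was mixed with human blood cells (final 5 x 10^8 cells/ml) and peptide (final 40 µg/ml) in PBS at 37°C. A peptide-free control was included. At 10, 20 and 30 min, aliquots were plated on TSA and colonies counted after overnight growth. Blood cells were counted by hemocytometer under light microscopy.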
# [10] = Toxicity in human erythrocytes assessed as hemolysis at 25 ug/ml relative to Triton X-100; type: cell-based, Erythrocyte; conditions: read-out: Activity
# Method in brief: (§3)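 Peptide (20 µl) was mixed with 180 µl of a 2.5% (vol/vol) human RBC suspension in PBS and incubated 30 min at 37°C. PBS was added and samples centrifuged 3 min at 10,000 x g; supernatant A540 was read. Hemolysis was expressed relative to a peptide-free PBS blank and 1% Triton X-100 as 100%.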
# [11] = Toxicity in human erythrocytes assessed as hemolysis at 50 ug/ml relative to Triton X-100; type: cell-based, Erythrocyte; conditions: read-out: Activity; method in brief: as §3
# [12] = Toxicity in human erythrocytes assessed as hemolysis at 100 ug/ml relative to Triton X-100; type: cell-based, Erythrocyte; conditions: read-out: Activity; method in brief: as §3
# [13] = Toxicity against human erythrocytes in assay tube containing mixture of erythrocytes/Listeria monocytogenes cells at 40 ug/ml after 30 mins; type: cell-based; conditions: erythrocyte, 0.5 h; method in brief: as §2
# Staphylococcus aureus [14] = test: Antimicrobial activity against methicillin-resistant Staphylococcus aureus CCARM 3695 after 18 hrs by broth microdilution assay; type: functional; conditions: CCARM 3695, 18 h
# Method in brief: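 Broth microdilution (modified CLSI). Overnight stationary-phase Mueller-Hinton broth cultures diluted to 2 x 10^5 CFU/ml final. Peptide serially twofold diluted in 0.01% acetic acid (stock series 640 down to 10 µg/ml); 11 µl added to 100 µl of bacteria. After 18 h at 37°C, MIC taken as the lowest concentration preventing visible turbidity.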
# Staphylococcus aureus [15] = test: Antimicrobial activity against methicillin-resistant Staphylococcus aureus CCARM 3695 after 18 hrs by broth microdilution assay in presence of 150 mM NaCl; type: functional; conditions: CCARM 3695, 18 h; method in brief: as §1
# Listeria monocytogenes [16] = test: Antimicrobial activity against Listeria monocytogenes ATCC 19111 after 18 hrs by broth microdilution assay; type: functional; conditions: ATCC 19111, 18 h
# Method in brief: (§4)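 Bacteria were grown overnight to stationary phase in Mueller-Hinton broth at 37°C and diluted to 2 x 10^5 CFU/ml. Line 3 used MHB plus 150 mM NaCl. Peptide stock (640 µg/ml in 0.01% acetic acid) was twofold serially diluted to 10 µg/ml, and 11 µl was added per 100 µl of cells. Turbidity was read after 18 h at 37°C; MIC was the minimum concentration visibly inhibiting growth.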
# Listeria monocytogenes [17] = test: Antimicrobial activity against Listeria monocytogenes ATCC 19111 after 18 hrs by broth microdilution assay in presence of 150 mM NaCl; type: functional; conditions: ATCC 19111, 18 h; method in brief: as §4
smiles,measurement,setting,value
CC(C)C[C@H](NC(=O)CNC(=O)[C@H](Cc1cnc[nH]1)NC(=O)[C@H](Cc1cnc[nH]1)NC(=O)[C@H](CC(C)C)NC(=O)[C@H](CC(C)C)NC(=O)[C@H](C)N)C(=O)N[C@@H](CC(N)=O)C(=O)N[C@@H](CSSC[C@H](NC(=O)[C@H](CC(N)=O)NC(=O)[C@H](CC(C)C)NC(=O)CNC(=O)[C@H](Cc1cnc[nH]1)NC(=O)[C@H](Cc1cnc[nH]1)NC(=O)[C@H](CC(C)C)NC(=O)[C@H](CC(C)C)NC(=O)[C@H](C)NC(=O)[C@H](CC(N)=O)NC(=O)[C@H](CC(C)C)NC(=O)[C@H](Cc1c[nH]c2ccccc12)NC(=O)[C@@H](N)CCCCN)C(=O)N[C@@H](C)C(=O)N[C@@H](CCCCN)C(=O)NCC(=O)N[C@H](C(=O)N[C@@H](CC(C)C)C(=O)N[C@@H](C)C(=O)O)C(C)C)C(=O)N[C@@H](C)C(=O)N[C@@H](CCCCN)C(=O)NCC(=O)N[C@H](C(=O)N[C@@H](CC(C)C)C(=O)N[C@@H](C)C(=O)O)C(C)C (I: H-KWLNALLHHGLNCAKGVLA-OH / II: H-ALLHHGLNCAKGVLA-OH; disulfide I:13-II:9),MIC,Enterococcus faecium,8 µg/mL
same,Activity,Staphylococcus aureus [1],Active
same,"remaining at 8 h, 1 mg/ml",[2],39%
same,half-life at 1 mg/ml,[3],6 h
same,survival at 4 mg/kg,Listeria monocytogenes [4],50%
same,Activity,Listeria monocytogenes [5],Active
same,Activity,Liver,Active
same,Activity,Listeria monocytogenes [6],inactive
same,Activity,Listeria monocytogenes [7],inactive
same,Activity,Listeria monocytogenes [8],Active
same,Activity,Listeria monocytogenes [9],3
same,hemolysis at 25 ug/ml,[10],2.3%
same,hemolysis at 50 ug/ml,[11],4.5%
same,hemolysis at 100 ug/ml,[12],8.5%
same,Activity,[13],Non-toxic
same,MIC,Staphylococcus aureus [14],8 µg/mL
same,MIC,Staphylococcus aureus [15],16 µg/mL
same,MIC,Listeria monocytogenes [16],4 µg/mL
same,MIC,Listeria monocytogenes [17],16 µg/mL

# From ChEMBL document CHEMBL1151419, “Antimicrobial effect of halocidin-derived peptide in a mouse model of Listeria infection” (Antimicrob Agents Chemother, 2007)
